High-throughput results from PubChem BioAssay.
GAA850 FXN act: activators of GAA850 frataxin (FXN) promoter; HEK293 lucGAA850 FXN promoter luciferase reporter, 24 h; percent of 10 µM SAHA response; activation, % at 6 µM; 0.56% of 360,000 active;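 active means activation above the average of all compounds screened plus 3 SD, cutoff fixed separately per campaign, cut at about 7.5% in these data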;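 further: 0% = DMSO wells and 100% = 10 µM SAHA wells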
MC4R ag barr: activates human MC4R beta-arrestin recruitment; U2OS MC4R beta-arrestin complementation, luminescence; percent of melanotan II response, DMSO zero; activation, % at 8.9 µM; 0.98% of 360,000 active; AID 540308;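 active means activation above a per-plate cutoff, the mean activation of sample wells on that plate plus 3 SD, cut at about 8% in these data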
MC4R antagonist: antagonists of human melanocortin 4 receptor (MC4R); 0.48% of 360,000 active; MC4R-expressing cells, MTII-stimulated cAMP, LANCE TR-FRET; inhibition, % at 6.5 µM; P32245;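 active means inhibition above its plate's cutoff, the mean of tested wells on that plate plus 3 SD, cut at about 29% in these data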;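 further: 0% = Melanotan II alone and 100% = Melanotan II plus saturating MCL0020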
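Assay system: human MC4R-expressing U2OS cells; reagent: Melanotan II stimulation of cells; dosing: 6.5 µM single dose; timing: compound 30 min, challenge 1 h, detection 1 h; signal: TR-FRET cAMP assay; replicates: one well per compound, no replicates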
AHR act: activates the human aryl hydrocarbon receptor; activation, % at 5 µM; AHR-responsive luciferase reporter cells, luminescence; 2.5% of 320,000 active; P35869; in the data active means activation above about 47%;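 further: 0% = vehicle wells and 100% = reference agonist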
HTR2A ag: mouse HTR2A agonism via beta-arrestin recruitment. P35363. CHO-K1 mHTR2A beta-arrestin complementation, luminescence; percent of 30 µM serotonin response. activation, % at 7.6 µM. 0.66% of 360,000 active. AID 624169;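 active means activation above a run cutoff, the mean activation of all tested compounds plus 3 SD, cut at about 14% in these data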;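 further: 0% = plate median of compound wells and 100% = 30 µM serotonin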
MOR ag counter: activates human mu opioid receptor in HTR2A counterscreen. 5.3% of 2,300 active. activation, % at 9.3 µM. shares compounds with HTR2A ag. U2OS OPRM1 beta-arrestin PathHunter, luminescence; DMSO 0%, DAMGO 9.3 µM 100%;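 active means mean activation above the mean of DMSO-only wells plus 3 SD, cut at about 0.5% in these data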
Target sequence (P35372 whole entry, looked up): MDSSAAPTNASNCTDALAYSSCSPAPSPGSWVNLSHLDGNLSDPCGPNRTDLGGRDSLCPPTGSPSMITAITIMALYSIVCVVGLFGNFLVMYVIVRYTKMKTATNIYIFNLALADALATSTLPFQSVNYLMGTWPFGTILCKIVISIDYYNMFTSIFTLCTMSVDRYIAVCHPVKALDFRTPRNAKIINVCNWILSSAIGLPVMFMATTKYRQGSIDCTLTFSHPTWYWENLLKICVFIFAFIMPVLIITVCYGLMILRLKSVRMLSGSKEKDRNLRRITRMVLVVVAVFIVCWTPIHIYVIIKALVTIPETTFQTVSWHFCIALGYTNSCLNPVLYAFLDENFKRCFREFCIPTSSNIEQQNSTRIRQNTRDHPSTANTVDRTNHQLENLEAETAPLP
m5-HT2A ag conf: confirmation of mouse HTR2A serotonin receptor agonists. shares compounds with HTR2A ag. CHO-K1 PathHunter beta-arrestin recruitment, luminescence; DMSO 0%, 30 µM serotonin 100%. activation, % at 7.6 µM. 19% of 2,300 active. AID 624381;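 active means mean activation across triplicates above the hit threshold derived in the original primary screen, cut at about 15% in these data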
The depositor's hits bear a star; . = no result shown; ! = not confirmed by another sample. A selection: hits, their analogues and other compounds. The true share with any hit is near 4.7%.

SMILES	GAA850 FXN act	MC4R ag barr	MC4R antagonist	AHR act	HTR2A ag	MOR ag counter	m5-HT2A ag conf
C/C(=N/NS(=O)(=O)c1ccc(C)cc1)c1c(O)c2ccccc2oc1=O	2	0	1	11	-6	.	.
COC(=O)c1cc(=O)n(Cc2ccc3c(c2)OCO3)c(=Nc2ccc(F)c(Cl)c2)s1	1	0	-3	-1	14*	0	0
O=C(c1ccco1)N1CCN(Cc2ccc(F)cc2)CC1	2	-2	-10	-1	20*	0	74*
CCCN[C@H]1CCc2nc(N)sc2C1	1	1	-1	-1	60*	0	142*
CC(=O)Nc1ccc(SCCN2CC[C@@H](O)CCC2=O)cc1	-2	-1	8	0	30*	-1	-4
COC(=O)CSc1ccc(S(=O)(=O)N2CCC(C)CC2)cc1[N+](=O)[O-]	-2	3	25	1	17*	0	-4
CC(=O)c1sc(NC(=O)c2cc(S(=O)(=O)N3CCOCC3)ccc2F)nc1C	-1	-2	19	1	15*	-1	-1
O=C(NCCN1CCN(c2ccccc2F)CC1)C1CCCN(S(=O)(=O)c2cnc[nH]2)C1 (stereo not drawn)	0	0	-4	-2	19*	-1	60*
C#CCn1c(-c2cccs2)nc2ccccc21	0	0	-1	41	22*	-1	-2
COC(=O)[C@]12CCCCC=C1N(Cc1ccc3c(c1)OCO3)C(=O)[C@H](CC(=O)N1CCN(C(=O)C3CC3)CC1)C2	.	.	.	.	-2	.	.
COc1ccc(S(=O)(=O)N2CCC3CC2c2cc(N4CCOCC4)ccc23)cc1 (stereo not drawn)	-1	-1	10	.	0	.	.
CCOC(=O)N1CCC(N2C(=O)c3ccc(C(=O)NCc4ccco4)cc3C2=O)CC1	1	0	4	1	23*	0	-4
CCCN1CCc2c(sc3nc(SC)n(-c4ccccc4)c(=O)c23)C1	0	-2	5	-3	1	.	.
Cc1ccc(S(=O)(=O)N2C[C@@H](C)[C@]3(C2)[C@H](O)[C@H](OC(=O)NC2CCCC2)C[C@H]2C(=O)N(c4ccccc4)C(=O)[C@H]23)cc1	-8	-1	3	.	10	.	.
COc1ccc(CC(N)c2csc(NC(=O)Nc3cccc(C(F)(F)F)c3)n2)cc1 (stereo not drawn)	1	0	2	.	2	.	.
COC(CNC(=O)c1ccc2c(c1)nc(C)n2-c1ccc(F)c(F)c1)OC	0	-1	9	-1	15*	-1	-3
CC1(Cc2cc(Cl)ccc2C(F)(F)F)C(=O)Nc2cc(C(F)(F)F)ccc21 (stereo not drawn)	2	0	12	.	15*	0	2
CCn1cc(C(=O)N2CCN(Cc3ccc4c(c3)OCO4)CC2)c(=O)c2ccc(C)nc21	-1	-1	0	-1	4	.	.
COc1ccc(NC(=O)c2cc(C3CCCCN3S(=O)(=O)Cc3ccccc3)on2)cn1 (stereo not drawn)	0	-1	14	.	-4	.	.
CCOc1ccc(OCC(=O)N2CCC3(CC2)CC(=O)c2ccccc2O3)cc1	4	0	-1	5	19*	0	2
C=CCc1cccc(/C=N/NC(=O)CCC(=O)Nc2ccc(F)cc2)c1O	-1	1	16	13	-3	.	.
Cc1ccc(OCC(=O)OCC(=O)NC2CCCC2)cc1C	1	-1	5	1	15*	0	3
CCOC(=O)c1ccc(NC(=O)Cn2ncc(Cl)c(Cl)c2=O)cc1	-13	-3	18	2	2	.	.
COc1ccc(NC(=O)CSc2nc3nc(C)cc(C)n3n2)cc1	-1	-1	5	-3	-1	.	.
O=C(NCC(c1ccco1)N1CCN(c2ccccc2F)CC1)C1CCCCC1 (stereo not drawn)	-1	-2	1	1	17*	0	48*
SMILES	GAA850 FXN act	MC4R ag barr	MC4R antagonist	AHR act	HTR2A ag	MOR ag counter	m5-HT2A ag conf
CCn1c(=O)ccc2cc([N+](=O)[O-])ccc21	-1	-1	1	-2	14*	-1	2
NC(COCc1ccccc1)c1csc(Nc2ccc(C(F)(F)F)cn2)n1 (stereo not drawn)	1	7	-6	.	3	.	.
O=C(Nc1ccccc1)C(=O)Nc1cccnc1	0	1	5	-5	22*	0	-2
COc1ccc(OC)c2sc(NC(=O)c3ccc(Cl)s3)nc12	-1	0	21	30	-4	.	.
COc1cc([N+](=O)[O-])ccc1NC(=O)Nc1cccnc1	-1	-1	21	7	-5	.	.
CC1CC(C)CN(CCOc2cccc(Cl)c2Cl)C1 (stereo not drawn)	1	2	0	7	30*	0	78*
COc1ccc(OC)c(CN2C(=O)CSCC2(C)C(=O)Nc2c(C)cccc2C)c1 (stereo not drawn)	.	.	.	.	6	.	.
Cc1cc(C(C)(C)C)cc(C)c1CC1=NCCN1	1	1	0	-1	24*	-1	24*
COc1ccc(N2CCN(C(=O)CSc3nc4nc(C)cc(C)n4n3)CC2)cc1	0	-2	-2	0	-6	.	.
CCOC1=C2[C@H](c3ccccc3)N(S(=O)(=O)c3ccc(C)cc3)C(C(C)(C)C)[C@H]2n2c(=O)n(-c3ccccc3)c(=O)n2C1 (stereo partly drawn)	.	.	.	.	-2	.	.
COc1ccc(C(=O)OCC(=O)c2ccc(C3CCCCC3)cc2)cc1	-2	-1	-2	0	3	.	.
CCCC(=O)N1CCCC(c2cc(C(=O)NCc3ccc(F)cc3)no2)C1 (stereo not drawn)	1	-2	4	.	2	.	.
CN1CCC[C@H]1c1cccnc1	-1	-1	3	.	38*!	0	-4
OC(c1ccc(F)cc1)c1nc(-c2cccc(C(F)(F)F)c2)cs1 (stereo not drawn)	0	6	9	.	23*	0	-6
O=C(C1CCC1)N1CCc2cc(S(=O)(=O)NCCN3CCN(c4ccccc4F)CC3)ccc21	0	-1	0	8	15*	0	54*
CC(=O)Nc1ccc(S(=O)(=O)NCCC(=O)N2CCN(C(c3ccccc3)c3ccccc3)CC2)cc1	-1	0	8	0	16*	0	-5
CC(=O)Oc1ccc(C(=O)Nc2ccc3c(c2)OCCO3)cc1	2	-1	5	19	-1	.	.
Cc1cc(=O)[nH]c(N/N=C/c2ccccc2Cl)n1	3	-1	4	12	1	.	.
